This is an account of results in ChEMBL document CHEMBL1122301, “Bioisosteric design of conformationally restricted pyridyltriazole histamine H2-receptor antagonists” (J Med Chem, 1983).

What is called Kb is the affinity of an antagonist, worked out from how it opposes an agonist. The low end stands for higher antagonist affinity, the high end for lower antagonist affinity. Usually logD stands for the decadic logarithm of the distribution of all forms, ionised or not, between an organic phase and buffer at a given pH. Read a low logD as a more hydrophilic compound. The term pKa denotes the negative logarithm of the acid dissociation constant. Read a high pKa as a weaker acid or stronger base.

The subject of data set [1] is Canis familiaris. Description: Acid antisecretory activity against pentagastrin-stimulated Heidenhain pouch dogs at a dose of 10 mg/kg after intravenous administration. Type of data set: functional, Canis lupus familiaris. A digest of the protocol:
(§1)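 Pentagastrin was infused iv into a leg vein of fasted, conscious Heidenhain pouch dogs to give near-maximal acid output. Juice was collected every 30 min, ten collections in all, and acid was titrated (1.0 mL to pH 7.4, 0.1 N NaOH). The single iv dose was given at 90 min. Percent inhibition was the lowest post-dose acid output compared with the mean output just before dosing.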

Data set [2] concerns the target Histamine H2 receptor (Cavia porcellus) (UniProt P47747). As to the kind of experiment: Antagonistic activity against histamine H2 receptor from guinea pig atrium; activity KB (Dissociation Constant) is negative. The format is functional, tissue-based. The settings on record: Cardiac atrium.
The subject of data set [3] is Canis familiaris. Description: Acid antisecretory activity against pentagastrin-stimulated Heidenhain pouch dogs at a dose of 5 mg/kg after intravenous administration. Type of data set: functional, Canis lupus familiaris. A digest of the protocol: as §1
In data set [4] the target is Histamine H2 receptor (Cavia porcellus) (UniProt P47747). Description: Antagonistic activity against histamine H2 receptor from guinea pig atrium. The format is functional, tissue-based. The settings on record: Cardiac atrium.
For data set [5], the system named is Canis familiaris. Description: Acid antisecretory activity against pentagastrin-stimulated Heidenhain pouch dogs at a dose of 23 mg/kg after intravenous administration. Type of data set: functional, Canis lupus familiaris. A digest of the protocol: as §1
Data set [6] has as its system Canis familiaris. As to the kind of experiment: Acid antisecretory activity against pentagastrin-stimulated Heidenhain pouch dogs at a dose of 25 mg/kg after intravenous administration. Type of data set: functional, Canis lupus familiaris. Summed up: as §1
For data set [7], the target named is Histamine H1 receptor (Cavia porcellus) (UniProt P31389). As to the kind of experiment: Relative antagonistic activity against Histamine H1 receptor.
A short description of data set [8]: Log distribution coefficient between 1-octanol and aqueous buffer at specified pH of 9.2. The note with it: 1-octanol/aqueous buffer, pH 9.2.
The test system of data set [9] is Canis familiaris. Description: Acid antisecretory activity against pentagastrin-stimulated Heidenhain pouch dogs after intravenous administration. Type of data set: functional. The settings on record: Canis lupus familiaris, read-out: ID50 (the source's name). Summed up:
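Fasted, unanesthetized Heidenhain pouch dogs received a continuous pentagastrin infusion into a superficial leg vein at a near-maximal acid-stimulating dose. Gastric juice was collected at 30-min intervals, ten collections per dog. Acid was titrated on 1.0 mL to pH 7.4 with 0.1 N NaOH. Compound or vehicle was given iv at 90 min. ID50 came from linear regression of log dose on percent inhibition in n dogs.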

Data set [10] in a line: pKa ([…] constant) value at a physiological pH of 7.4. The format is physicochemical. The note with it: pH 7.4. Summed up: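 Ionisation constants taken as the observed pH1/2 from titration at 23 °C. The dihydrochloride salts were titrated in water, and the free bases in 1:1 methanol–water.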
Data set [11] in a line: Log distribution coefficient between 1-octanol and aqueous buffer at pH of 9.2. Type of data set: physicochemical. The settings on record: 1-octanol/aqueous buffer, pH 9.2.
Data set [12] is described as follows: Log distribution coefficient between 1-octanol and aqueous buffer at pH of 7.4. The settings on record: 1-octanol/aqueous buffer, pH 7.4. Type of data set: physicochemical.
The target of data set [13] is Histamine H1 receptor (Cavia porcellus) (UniProt P31389). As to the kind of experiment: Relative antagonistic activity against Histamine H1 receptor, NA is Inactive.

Active and inactive are the calls of the source. The calls are words filed in the database; no cut-off is given here.

Sequence of Histamine H2 receptor (Cavia porcellus) (P47747 whole entry): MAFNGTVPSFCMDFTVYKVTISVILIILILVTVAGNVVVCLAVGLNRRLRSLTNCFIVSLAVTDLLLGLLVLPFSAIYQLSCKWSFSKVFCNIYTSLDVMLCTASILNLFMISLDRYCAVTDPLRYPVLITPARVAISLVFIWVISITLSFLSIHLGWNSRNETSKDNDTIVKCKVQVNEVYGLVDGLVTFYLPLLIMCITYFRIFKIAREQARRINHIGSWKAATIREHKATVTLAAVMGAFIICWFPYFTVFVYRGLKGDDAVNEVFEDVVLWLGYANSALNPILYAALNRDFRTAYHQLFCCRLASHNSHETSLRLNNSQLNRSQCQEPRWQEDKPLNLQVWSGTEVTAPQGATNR
Sequence of Histamine H1 receptor (Cavia porcellus) (P31389 whole entry): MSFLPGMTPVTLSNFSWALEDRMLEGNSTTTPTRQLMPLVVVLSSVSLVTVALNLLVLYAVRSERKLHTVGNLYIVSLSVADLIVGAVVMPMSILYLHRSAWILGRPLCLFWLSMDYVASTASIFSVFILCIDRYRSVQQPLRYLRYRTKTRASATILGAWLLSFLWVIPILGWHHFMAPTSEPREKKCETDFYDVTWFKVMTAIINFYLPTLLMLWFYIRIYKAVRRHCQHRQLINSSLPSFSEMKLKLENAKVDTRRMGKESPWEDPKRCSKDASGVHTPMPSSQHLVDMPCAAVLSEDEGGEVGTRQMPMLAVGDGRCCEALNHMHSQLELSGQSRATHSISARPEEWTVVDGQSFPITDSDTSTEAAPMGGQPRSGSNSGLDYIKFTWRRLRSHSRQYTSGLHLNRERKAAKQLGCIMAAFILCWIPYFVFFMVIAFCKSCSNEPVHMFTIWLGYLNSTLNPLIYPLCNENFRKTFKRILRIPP

Consider `Nc1n[nH]c(-c2ccccn2)n1`, for which the Max inhibition with Canis familiaris [1] and with Canis familiaris [3] was 0% in each case. In data set [2], the KB result is “inactive”.
Consider `Nc1n[nH]c(-c2ccncc2)n1`, for which the Max inhibition in the data set on Canis familiaris [1] is reported as 43%; in the data set with Canis familiaris [5], 73%. This molecule had a Kb in [4] of 41900 nM.
Take `Nc1n[nH]c(Cc2cccnc2)n1`: the Max inhibition with Canis familiaris [1] is 0%. The KB entry in [2] was “inactive”.
On to `Nc1n[nH]c(-c2cccnc2)n1`, for which the Max inhibition is on record as 22% with Canis familiaris [1] and 11% in the data set on Canis familiaris [6]. In addition, the KB result in [2] is “inactive”.
With `c1ccc(CN(CC2=NCCN2)c2ccccc2)cc1`, the Relative activity in [7] is greater than 1.
Still for that read-out and setting: the figure for `c1ccc(CN(CCc2c[nH]cn2)Cc2ccccc2)cc1` is 0.01.
On to `CN/C(=N\CCSCc1nc[nH]c1C)NC#N` [CIMETIDINE], for which the logD was found to be 0.54 in [8] and 0.4 in data set [11]. In the data set on Canis familiaris [9], the ED50 was found to be 1.02 mg/kg. In [10], this molecule returned a pKa of 7.02.
For the molecule `c1ccc(CN(Cc2c[nH]cn2)c2ccccc2)cc1`, the Relative activity in data set [7] is greater than 0.5.
For `Nc1n[nH]c(Cc2ccccn2)n1`, the Max inhibition was 0% in the data set with Canis familiaris [1] and 18% in the data set with Canis familiaris [3]. Also, the KB entry in data set [2] was “inactive”.
Regarding `Nc1n[nH]c(Cc2ccncc2)n1`, the Max inhibition in the data set on Canis familiaris [1] is 26%; with Canis familiaris [6] it was 30%. Moreover, the KB result in data set [2] was “inactive”.
With `Nc1cc(-c2n[nH]c(N)n2)ccn1`, the logD in data set [12] is 0.11; in [11], -0.06. In data set [4], this molecule had a Kb of 2220 nM. Further, the ED50 with Canis familiaris [9] is 2.35 mg/kg.
Regarding `CCNc1cc(-c2n[nH]c(N)n2)ccn1`, the logD in [12] amounted to 1.13; in [11], 0.97. Also, the Kb in [4] came to 235 nM. Also, the ED50 in the data set on Canis familiaris [9] was determined as 0.87 mg/kg.
For `CN(C)CCN(Cc1ccccc1)Cc1ccccc1`, the outcome in [13] was inactive.
In data set [7], `CN(C)CCN(Cc1ccccc1)c1ccccc1` showed a Relative activity of 1.
